This is an account of results in ChEMBL document CHEMBL1144496, “Design, synthesis, and biological evaluation of novel iso-D-2',3'-dideoxy-3'-fluorothianucleoside derivatives” (Bioorg Med Chem, 2007).

Data set [1] concerns Encephalomyocarditis virus. In words: Antiviral activity against encephalomyocarditis virus by CPE assay. In kind it is functional, organism-based. As to conditions: Cardiovirus A. The method, boiled down:
(§1)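 Compounds were tested at concentrations up to 100 μg/mL, and antiviral activity was expressed as EC50. For the […] line, the virus was strain […]. Cell hosts named in the work were MT4 (HTLV-1-infected human T-lymphocytes), HeLa and Vero (African green monkey kidney) cells.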

For a further data set, the system named is Human alphaherpesvirus 2. In words: Antiviral activity against HSV2 by CPE assay. The class given is functional, organism-based. The method, boiled down: as §1
Data set [2] relates to Influenza A virus. In kind it is functional, organism-based. As to conditions: H1N1.
Data set [3] relates to Vesicular stomatitis virus. In words: Antiviral activity against vesicular stomatitis virus by CPE assay. The class given is functional, organism-based. A digest of the protocol:
as §1

Another data set deals with Coxsackievirus B3. In words: Antiviral activity against coxsackie B virus type 3 by CPE assay. The settings on record: Enterovirus B. In kind it is functional, organism-based.
In another data set the test system is Human alphaherpesvirus 1. In words: Antiviral activity against HSV1 by CPE assay. The class given is functional, organism-based. The method, boiled down: as §1
The test system of a further data set is Feline coronavirus. In words: Antiviral activity against Feline coronavirus WSU. In kind it is functional, organism-based. The method, boiled down: (§2)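 Feline virus strain WSU screened together with influenza A strains; test concentrations went up to 100 μg/mL, with antiviral activity and cytotoxicity both assessed.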
Data set [4] deals with Feline infectious peritonitis virus. In words: Antiviral activity against FIP WSU. In kind it is functional. A digest of the protocol:
as §2

A further data set relates to HeLa. In words: Cytotoxicity against human HeLa cells. In kind it is cell-based. The method, boiled down: (§3)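 Cytotoxicity was assessed on uninfected cells: Vero (African green monkey kidney) and HeLa (human cervical carcinoma). Compounds were tested up to 100 μg/mL, and the value was reported as CC50, the 50% cytotoxic concentration.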
For data set [5], the system named is Human T-cell leukemia virus type I. In words: Cytostatic activity against HTLV1 infected human MT4 lymphocyte. In kind it is functional. The method, boiled down:
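HTLV-1-infected human T-lymphocyte MT4 cells were exposed to compound at concentrations up to 100 μg/mL. Read-out was the 50% cytostatic concentration (CS50).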

Data set [6] concerns Influenza A virus. In words: Antiviral activity against influenza virus type A H3N2. In kind it is functional, organism-based. A digest of the protocol:
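Influenza A viruses were H1N1 strain Taiwan and H3N2 strain Johannesburg. Compounds were tested for antiviral activity and cytotoxicity at concentrations up to 100 μg/mL.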

The test system of another data set is Vero. In words: Cytotoxicity against Vero cells. The settings on record: chlorocebus sabaeus. In kind it is cell-based. The method, boiled down: as §3
Data set [7] concerns Human immunodeficiency virus 1. In words: Antiviral activity against HIV1 3B by CPE assay. The class given is functional, organism-based. As to conditions: Human immunodeficiency virus 1, 3B.

Converted amounts (≈) assume the structure as drawn. The source made the active and inactive calls. No cut-off for these calls is given here.

A word on the EC50: it is the concentration needed to bring the measured effect to its halfway point. A low value points to greater potency. What is called CC50 is the concentration giving 50% cytotoxicity. The low end stands for greater toxicity to the cells, the high end for lower toxicity to the cells. Turning to `Cc1cn([C@@H]2CS[C@H](CO)[C@H]2F)c(=O)[nH]c1=O`, the EC50 (in [1]; with Human alphaherpesvirus 2; in data set [3]; with Coxsackievirus B3; in the data set with Human alphaherpesvirus 1; in data set [7]) was > 100 µg/mL throughout. Also, the result (in the data set with Influenza A virus [2]; in the data set on Feline coronavirus; in data set [4]; with Influenza A virus [6]) was inactive. In addition, the CC50 with HeLa and in the data set on Vero was > 100 µg/mL each time. For the same compound, the CS50 in data set [5] was >100 µg/mL.
Consider `O=c1ccn([C@@H]2CS[C@H](CO)[C@H]2F)c(=O)[nH]1`, for which the EC50 (in data set [1]; in the data set on Human alphaherpesvirus 2; in data set [3]; in the data set with Coxsackievirus B3; in the data set on Human alphaherpesvirus 1; in [7]) was > 100 µg/mL throughout. Besides, the outcome (in the data set on Influenza A virus [2]; in the data set with Feline coronavirus; in data set [4]; with Influenza A virus [6]) was inactive. The CC50 in the data set with HeLa and in the data set on Vero was > 100 µg/mL throughout. The CS50 in data set [5] was >100 µg/mL.
Consider `NC(=O)c1ncn([C@@H]2O[C@H](CO)[C@@H](O)[C@H]2O)n1` [RIBAVIRIN], for which the concentration giving a half-maximal response (EC50) in data set [1] amounted to 23.4 µg/mL (≈ 96 µM); in data set [3], 10.3 µg/mL (≈ 42.3 µM); in the data set with Coxsackievirus B3 it was 64.1 µg/mL (≈ 262 µM). The CC50 with HeLa is > 300 µg/mL.
As to `Nc1ccn([C@@H]2CS[C@H](CO)[C@H]2F)c(=O)n1`, the EC50 in data set [1] is > 14.5 µg/mL; in the data set with Human alphaherpesvirus 2, > 100 µg/mL; in data set [3], 9.43 µg/mL (≈ 38.4 µM); in the data set with Coxsackievirus B3, > 14.5 µg/mL; with Human alphaherpesvirus 1 it was > 100 µg/mL; in [7], > 100 µg/mL. The result (in the data set on Influenza A virus [2]; in the data set on Feline coronavirus; in data set [4]; in the data set with Influenza A virus [6]) was inactive. The figures for the CC50 in the data set on HeLa and with Vero were 14.54 µg/mL (≈ 59.3 µM) and > 100 µg/mL, respectively. For the same compound, in data set [5], the CS50 was >100 µg/mL.
In the case of `O=c1[nH]cnc2c1ncn2[C@H]1CC[C@@H](CO)O1` [DIDANOSINE], the values for the EC50 in the data set with Human alphaherpesvirus 2 and in the data set on Human alphaherpesvirus 1 were 0.47 µg/mL (≈ 1.99 µM) and 0.17 µg/mL (≈ 0.72 µM), respectively. Also, in data set [5], the CS50 was >100 µg/mL. In addition, in the data set on Vero, the CC50 was > 10 µg/mL.
As for `Nc1ncnc2c1ncn2[C@@H]1CS[C@H](CO)[C@H]1F`, the EC50 (in [1]; in the data set on Human alphaherpesvirus 2; in data set [3]; with Coxsackievirus B3; in the data set with Human alphaherpesvirus 1; in [7]) was > 100 µg/mL in each case. Besides, the result (in the data set with Influenza A virus [2]; in the data set with Feline coronavirus; in data set [4]; in the data set with Influenza A virus [6]) was inactive. Further, the CC50 in the data set on HeLa and in the data set with Vero was > 100 µg/mL in each case. For the same compound, in [5], the CS50 was >100 µg/mL.
